Results reported in ChEMBL document CHEMBL3120104, “Discovery of the first C-nucleoside HCV polymerase inhibitor (GS-6620) with demonstrated antiviral response in HCV infected patients” (J Med Chem, 2014).
Converted amounts (≈) assume the structure as drawn.

test system: not listed separately; experiment: Metabolic stability in serum (unknown origin); type: ADME; details: not given; call rule not given here

SMILES | Stability
CC(C)OC(=O)[C@H](C)NP(=O)(OC[C@H]1O[C@@](C#N)(c2ccc3c(N)ncnn23)[C@](C)(O)[C@@H]1O)Oc1ccccc1 (stereo not given in full) | Stable
CC[C@H](C)OC(=O)[C@H](C)NP(=O)(OC[C@H]1O[C@@](C#N)(c2ccc3c(N)ncnn23)[C@](C)(O)[C@@H]1O)Oc1ccccc1 (stereo not given in full) | Stable

test system: not listed separately; experiment: Oral absorption in beagle dog at 5 mg/kg, po by LC/MS/MS analysis; type: ADME, organism-based, Canis lupus familiaris; set-up: dose 5 mg/kg, route oral; details: in vivo
Procedure, shortened: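 Naive male beagle dogs were dosed once, orally at 5 mg/kg in EtOH/PEG 400/50 mM citrate buffer pH 4 (5/40/55), or intravenously at 0.5 mg/kg for reference. Plasma was sampled over 24 h and processed by acetonitrile precipitation. Bioavailability %F = AUC_po × Dose_iv / (AUC_iv × Dose_po).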

SMILES | Fa [%]
CC(C)OC(=O)[C@H](C)NP(=O)(OC[C@H]1O[C@@](C#N)(c2ccc3c(N)ncnn23)[C@](C)(O)[C@@H]1O)Oc1ccccc1 (stereo not given in full) | 10
CC[C@H](C)OC(=O)[C@H](C)NP(=O)(OC[C@H]1O[C@@](C#N)(c2ccc3c(N)ncnn23)[C@](C)(O)[C@@H]1O)Oc1ccccc1 (stereo not given in full) | 16

test system: not listed separately; experiment: AUC (0 to infinity) in jagular vein cannulated beagle dog at 0.5 mg/kg, iv by LC/MS/MS analysis; type: ADME, organism-based, Canis lupus familiaris; set-up: time infinity, dose 0.5 mg/kg, route intravenous; details: plasma
Procedure, shortened: (§1)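 Naive male beagle dogs got a single intravenous infusion of 0.5 mg/kg in EtOH/PEG 400/water 5/20/75, adjusted to pH 4 with HCl. EDTA-K3 blood was collected over 24 h and plasma isolated. Plasma was precipitated with acetonitrile to a final 60%, filtered, dried, reconstituted in 20% acetonitrile and analysed.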

SMILES | AUC(0-inf) [µM·h]
CC(C)OC(=O)[C@H](C)NP(=O)(OC[C@H]1O[C@@](C#N)(c2ccc3c(N)ncnn23)[C@](C)(O)[C@@H]1O)Oc1ccccc1 (stereo not given in full) | 0.16
CC[C@H](C)OC(=O)[C@H](C)NP(=O)(OC[C@H]1O[C@@](C#N)(c2ccc3c(N)ncnn23)[C@](C)(O)[C@@H]1O)Oc1ccccc1 (stereo not given in full) | 0.12

test system: not listed separately; experiment: AUC (0 to infinity) in portal vein cannulated beagle dog at 0.5 mg/kg, iv by LC/MS/MS analysis; type: ADME, organism-based, Canis lupus familiaris; set-up: time infinity, dose 0.5 mg/kg, route intravenous; details: plasma; procedure, shortened: as §1

SMILES | AUC(0-inf) [µM·h]
CC(C)OC(=O)[C@H](C)NP(=O)(OC[C@H]1O[C@@](C#N)(c2ccc3c(N)ncnn23)[C@](C)(O)[C@@H]1O)Oc1ccccc1 (stereo not given in full) | 0.99
CC[C@H](C)OC(=O)[C@H](C)NP(=O)(OC[C@H]1O[C@@](C#N)(c2ccc3c(N)ncnn23)[C@](C)(O)[C@@H]1O)Oc1ccccc1 (stereo not given in full) | 0.8

test system: not listed separately; experiment: Oral bioavailability in golden syrian hamster at 5 mg/kg; type: ADME, organism-based, Mesocricetus auratus; details: in vivo

SMILES | bioavailability [%]
CC(C)OC(=O)[C@H](C)NP(=O)(OC[C@H]1O[C@@](C#N)(c2ccc3c(N)ncnn23)[C@](C)(O)[C@@H]1O)Oc1ccccc1 (stereo not given in full) | 1.9

test system: Syrian golden hamster; experiment: Cmax in golden syrian hamster assessed as liver triphosphate level at 5 mg/kg, po by LC/MS/MS analysis; type: ADME, organism-based, Mesocricetus auratus; set-up: dose 5 mg/kg, route oral; details: in vivo
Procedure, shortened: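 Groups of 12 Golden Syrian hamsters were dosed orally at 5 mg-equiv/kg. Vehicle was EtOH/PEG400/water buffered with 50 mM pH 4 citrate at 2.5 mg-equiv/mL. Liver was homogenized in four volumes of ice-cold 0.1% KOH/67 mM EDTA in 70% MeOH containing 0.25 μM Cl-ATP, then centrifuged, dried and reconstituted in 1 mM ammonium phosphate pH 7.0. Triphosphate was measured by LC/MS/MS, with endogenous ATP checked for sample stability.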

SMILES | Cmax [nM]
CC(C)OC(=O)[C@H](C)NP(=O)(OC[C@H]1O[C@@](C#N)(c2ccc3c(N)ncnn23)[C@](C)(O)[C@@H]1O)Oc1ccccc1 (stereo not given in full) | 530
CC[C@H](C)OC(=O)[C@H](C)NP(=O)(OC[C@H]1O[C@@](C#N)(c2ccc3c(N)ncnn23)[C@](C)(O)[C@@H]1O)Oc1ccccc1 (stereo not given in full) | 1270

test system: Syrian golden hamster; experiment: Cmax in golden syrian hamster assessed as liver triphosphate level at 1 mg/kg, iv by LC/MS/MS analysis; type: ADME, organism-based, Mesocricetus auratus; set-up: dose 1 mg/kg, route intravenous; details: in vivo
Procedure, shortened: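 Golden Syrian hamsters in groups of 12, dosed iv at 1 mg-equiv/kg in EtOH/PEG400/water adjusted to pH 4 with HCl (0.5 mg-equiv/mL). Liver homogenised in ice-cold 70% MeOH with 0.1% KOH, 67 mM EDTA and 0.25 μM Cl-ATP internal standard, then centrifuged, dried and reconstituted. Triphosphate measured by LC/MS/MS; endogenous ATP checked for sample stability.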

SMILES | Cmax [nM]
CC(C)OC(=O)[C@H](C)NP(=O)(OC[C@H]1O[C@@](C#N)(c2ccc3c(N)ncnn23)[C@](C)(O)[C@@H]1O)Oc1ccccc1 (stereo not given in full) | 5650

test system: Hepatocyte; experiment: Prodrug coversion in human hepatocytes assessed as triphosphate formation assesed per million cells at 10 uM incubated for 1 hr followed by compound washout by liquid chromatography coupled with mass spectrometry; type: ADME, cell-based; set-up: dose 10 uM; details: not given
Procedure, shortened: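 Confluent primary human hepatocytes (0.88 × 10⁶ cells/well, Williams E medium) were exposed to 10 μM compound for 1 h, then to drug-free medium for 23 h. Cells were collected during and after exposure and extracted. Triphosphate was quantified by LC/MS/MS and expressed per million cells.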

SMILES | Drug metabolism
CC[C@H](C)OC(=O)[C@H](C)NP(=O)(OC[C@H]1O[C@@](C#N)(c2ccc3c(N)ncnn23)[C@](C)(O)[C@@H]1O)Oc1ccccc1 (stereo not given in full) | Active

test system: not listed separately; experiment: Metabolic stability in human liver S9 fraction assessed as extraction at 2 uM after 90 mins by LC/MS/MS analysis; type: ADME, subcellular; details: read-out: Stability
Procedure, shortened: (§2)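 Compound at 2 μM was incubated with human intestinal or hepatic S9 fraction plus NADPH and UDPGA for 90 min at 37 °C. Time-point samples were quenched in aqueous acetonitrile/methanol with internal standard and analysed by LC/MS/MS. Half-life came from an exponential first-order fit, and hepatic extraction was predicted from half-life using the well-stirred model.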

SMILES | hepatic extraction ratio at 1.5 h, 2 µM
CC(C)OC(=O)[C@H](C)NP(=O)(OC[C@H]1O[C@@](C#N)(c2ccc3c(N)ncnn23)[C@](C)(O)[C@@H]1O)Oc1ccccc1 (stereo not given in full) | 0.9
CC[C@H](C)OC(=O)[C@H](C)NP(=O)(OC[C@H]1O[C@@](C#N)(c2ccc3c(N)ncnn23)[C@](C)(O)[C@@H]1O)Oc1ccccc1 (stereo not given in full) | 0.93

test system: not listed separately; experiment: Half life in human intestinal S9 fraction at 2 uM by LC/MS/MS analysis; type: ADME, Intestine; details: not given; procedure, shortened: as §2

SMILES | half-life at 2 µM [h]
CC(C)OC(=O)[C@H](C)NP(=O)(OC[C@H]1O[C@@](C#N)(c2ccc3c(N)ncnn23)[C@](C)(O)[C@@H]1O)Oc1ccccc1 (stereo not given in full) | > 10.2
CC[C@H](C)OC(=O)[C@H](C)NP(=O)(OC[C@H]1O[C@@](C#N)(c2ccc3c(N)ncnn23)[C@](C)(O)[C@@H]1O)Oc1ccccc1 (stereo not given in full) | 9.87

test system: not listed separately; experiment: Permeability across basolateral to apical side in human Caco2 cells at 10 uM after 1 to 2 hrs by LC/MS/MS analysis; type: ADME, cell-based; details: Caco-2, read-out: permeability
Procedure, shortened: (§3)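 Caco-2 monolayers were grown at least 21 days, and membrane integrity was checked by TEER after buffer equilibration. Test compound was dosed at 10 μM on the apical or basolateral side, in duplicate wells. Receiver samples at 1 and 2 h were precipitated with acetonitrile plus internal standard and run by LC/MS/MS.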

SMILES | Papp B→A at 10 µM [×10⁻⁶ cm/s]
CC(C)OC(=O)[C@H](C)NP(=O)(OC[C@H]1O[C@@](C#N)(c2ccc3c(N)ncnn23)[C@](C)(O)[C@@H]1O)Oc1ccccc1 (stereo not given in full) | 8.92
CC[C@H](C)OC(=O)[C@H](C)NP(=O)(OC[C@H]1O[C@@](C#N)(c2ccc3c(N)ncnn23)[C@](C)(O)[C@@H]1O)Oc1ccccc1 (stereo not given in full) | 17.9

test system: not listed separately; experiment: Permeability across apical to basolateral side in human Caco2 cells at 10 uM after 1 to 2 hrs by LC/MS/MS analysis; type: ADME, cell-based; details: Caco-2, read-out: permeability; procedure, shortened: as §3

SMILES | Papp A→B at 10 µM [×10⁻⁶ cm/s]
CC(C)OC(=O)[C@H](C)NP(=O)(OC[C@H]1O[C@@](C#N)(c2ccc3c(N)ncnn23)[C@](C)(O)[C@@H]1O)Oc1ccccc1 (stereo not given in full) | 0.16
CC[C@H](C)OC(=O)[C@H](C)NP(=O)(OC[C@H]1O[C@@](C#N)(c2ccc3c(N)ncnn23)[C@](C)(O)[C@@H]1O)Oc1ccccc1 (stereo not given in full) | 1.47

test system: not listed separately; experiment: Aqueous solubility of the compound in phosphate buffer at pH 7 by reverse-phase UPLC-UV method; type: physicochemical; details: not given
Procedure, shortened: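 Excess solid was suspended in pH 7 phosphate buffer at ambient temperature, sonicated, then stirred for at least 2 h. After centrifugation, the supernatant was quantified by reverse-phase UPLC-UV.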

SMILES | solubility [µg/mL]
CC(C)OC(=O)[C@H](C)NP(=O)(OC[C@H]1O[C@@](C#N)(c2ccc3c(N)ncnn23)[C@](C)(O)[C@@H]1O)Oc1ccccc1 (stereo not given in full) | 306 (≈ 533 µM)
CC[C@H](C)OC(=O)[C@H](C)NP(=O)(OC[C@H]1O[C@@](C#N)(c2ccc3c(N)ncnn23)[C@](C)(O)[C@@H]1O)Oc1ccccc1 (stereo not given in full) | 200 (≈ 340 µM)

test system: not listed separately; experiment: Lipophilicity, log D of the compound by HPLC/UV method; type: physicochemical; details: not given
Procedure, shortened: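 A 10 mM DMSO stock was diluted 1:100 into 1:1 acetonitrile/water, shaken 30 min, and analysed by HPLC/UV on a C18 column with 20 mM ammonium acetate/acetonitrile mobile phase.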

SMILES | logD
CC(C)OC(=O)[C@H](C)NP(=O)(OC[C@H]1O[C@@](C#N)(c2ccc3c(N)ncnn23)[C@](C)(O)[C@@H]1O)Oc1ccccc1 (stereo not given in full) | 1.8
CC[C@H](C)OC(=O)[C@H](C)NP(=O)(OC[C@H]1O[C@@](C#N)(c2ccc3c(N)ncnn23)[C@](C)(O)[C@@H]1O)Oc1ccccc1 (stereo not given in full) | 2.1

test system: Huh-7; experiment: Prodrug coversion in human HuH7 cells assessed as triphosphate formation at 10 uM after 24 hrs by liquid chromatography coupled with mass spectrometry; type: ADME, cell-based; details: huh-7, 24 h
Procedure, shortened: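 Huh-7 cells carrying the GT1b replicon, grown to confluency in 12-well plates (0.88 × 10⁶ cells/well). Exposed 24 h to 10 μM compound, then washed with ice-cold saline and extracted overnight in frozen 70% methanol. Dried extract resuspended in 1 mM ammonium phosphate pH 8.5. Triphosphate quantified by LC/triple-quadrupole MS.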

SMILES | Drug metabolism [µM]
CC(C)OC(=O)[C@H](C)NP(=O)(OC[C@H]1O[C@@](C#N)(c2ccc3c(N)ncnn23)[C@](C)(O)[C@@H]1O)Oc1ccccc1 (stereo not given in full) | 20

test system: not listed separately; experiment: Cytotoxicity against human HuH7 cells after 3 days by fluorescence assay; type: cell-based; details: Huh-7 cells
Procedure, shortened: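 Huh-7 HCV replicon cells were seeded at 2000 cells/well in medium without Geneticin. Compounds were added as ten-point 1:3 DMSO dilutions in quadruplicate (final DMSO 0.44%), with […] as the 100% cytotoxicity control. After 3 days at 37 °C, cells were washed and given 400 nM calcein AM for 30 min at RT, and fluorescence read at ex 490/em 520 nm. Signal was normalized to DMSO and puromycin wells, and CC50 taken from a four-parameter Hill fit.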

SMILES | CC50 at 72 h [nM]
CC(C)OC(=O)[C@H](C)NP(=O)(OC[C@H]1O[C@@](C#N)(c2ccc3c(N)ncnn23)[C@](C)(O)[C@@H]1O)Oc1ccccc1 (stereo not given in full) | > 89000
CC[C@H](C)OC(=O)[C@H](C)NP(=O)(OC[C@H]1O[C@@](C#N)(c2ccc3c(N)ncnn23)[C@](C)(O)[C@@H]1O)Oc1ccccc1 (stereo not given in full) | > 89000

test system: Hepatitis C virus; experiment: Antiviral activity against HCV genotype 1b infected in human HuH7 cells assessed as inhibition of viral replication after 3 days by luminescence assay; type: functional, organism-based, Hepacivirus hominis; details: Huh-7, 72 h
Procedure, shortened: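 Multiplex replicon assay carrying a renilla luciferase reporter, with stable GT1b, 1a and 2a replicons and chimeric 2b, 3a, 4a, 5a and 6a replicons. 2000 replicon cells/well in medium without Geneticin. Ten-step 1:3 serial dilutions, four replicates, 0.44% DMSO final. Incubated 3 days at 37 °C, 5% CO₂. Luminescence normalised to DMSO wells and to protease-inhibitor (ITMN-191) wells. EC50 from a four-parameter Hill fit.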

SMILES | EC50 [nM]
CC(C)OC(=O)[C@H](C)NP(=O)(OC[C@H]1O[C@@](C#N)(c2ccc3c(N)ncnn23)[C@](C)(O)[C@@H]1O)Oc1ccccc1 (stereo not given in full) | 1050
CC[C@H](C)OC(=O)[C@H](C)NP(=O)(OC[C@H]1O[C@@](C#N)(c2ccc3c(N)ncnn23)[C@](C)(O)[C@@H]1O)Oc1ccccc1 (stereo not given in full) | 230
